Compounds with a hit are over-represented: about 1.6% of the library has one in this group of screens.
Neddyl block = inhibitors of cullin neddylation, primary screen, biochemical, TR-FRET, uHTS, NAE and Ubc12; calls only at 25 µM; 360,000 compounds, 0.58% hits; AID 651699, 2012; NEDD8-conjugating enzyme Ubc12 (Homo sapiens) + NEDD8-activating enzyme E1 regulatory …; in the data active = inhibition above about 36%
KLK7 zymogen act = proKLK7 zymogen activators, primary screen, biochemical, fluorescence intensity; AID 652039, 2013; Kallikrein-7 (Homo sapiens), P49862; purified proKLK7, EDANS-DABCYL substrate fluorescence; 100% is mature enzyme control, 0% vehicle; activation, % at 7 µM; 370,000 compounds, 0.9% hits;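 active = activation above the mean of all tested compounds plus 3 SD, computed per campaign excluding outliers beyond control limits, cut at about 13% in these data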
Target sequence (P49862 whole entry, looked up): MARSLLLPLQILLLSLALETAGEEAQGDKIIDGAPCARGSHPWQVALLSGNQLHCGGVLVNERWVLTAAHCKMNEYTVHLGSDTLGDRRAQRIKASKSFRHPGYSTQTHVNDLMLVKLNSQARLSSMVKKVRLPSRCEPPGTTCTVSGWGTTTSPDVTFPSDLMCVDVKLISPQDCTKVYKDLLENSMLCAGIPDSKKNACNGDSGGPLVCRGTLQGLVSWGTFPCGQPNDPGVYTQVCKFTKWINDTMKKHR
procasp3 activ = activators of human procaspase-3 D3A mutant, primary screen, biochemical, absorbance, PC-3 D3A mutant, single concentration; 330,000 compounds, 0.11% hits; activation, % at 8.5 µM; Caspase-3 (Homo sapiens), P42574; recombinant procaspase-3 D3A, Ac-DEVD-pNA absorbance 405 nm;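 active = activation above the mean of all tested compounds plus 3 SD, cut at about 21% in these data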;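 note: 0% = DMSO alone and 100% = DMSO wells spiked with extra 5 µM PC-3 D3A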
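Assay system: Procaspase-3 D3A mutant, all three cleavage aspartates alanine. Buffer or medium: Zinc-free HEPES saline buffer with Triton X-100. Times: 1 h compound preincubation, 2 h substrate hydrolysis at 25 °C. Measured by: 405 nm absorbance of p-nitroaniline, reads at 0 and 120 min. Read-out basis: percent activation relative to control range. Replicates: singlicate.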
procasp7 counter = procaspase-7 activators, primary screen, counter-screen for procaspase-3 activator project, biochemical, absorbance, HTS, human | 330,000 compounds, 0.093% hits | activation, % at 8.5 µM | Caspase-7 (Homo sapiens), P55210 | AID 463210, 2010 | recombinant procaspase-7, Ac-DEVD-pNA absorbance 405 nm; D23A/D198A/D206A triple mutant, cannot self-cleave; scale: DMSO 0, 5 µM enzyme 100;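 active = percent activation above the screen-wide mean plus 3 SD, cut at about 25% in these data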
Target sequence (P55210 whole entry D23A/D198A/D206A): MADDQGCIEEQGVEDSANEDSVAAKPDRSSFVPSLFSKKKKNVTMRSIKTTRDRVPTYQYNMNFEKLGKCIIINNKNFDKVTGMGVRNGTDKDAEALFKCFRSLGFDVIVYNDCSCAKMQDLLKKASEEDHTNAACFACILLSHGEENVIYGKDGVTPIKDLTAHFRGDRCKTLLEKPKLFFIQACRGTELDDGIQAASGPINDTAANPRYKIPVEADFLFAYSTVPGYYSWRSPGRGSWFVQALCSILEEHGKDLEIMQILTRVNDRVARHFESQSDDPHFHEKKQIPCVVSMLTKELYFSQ
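Assay system: Uncleavable procaspase-7 mutant enzyme / Input: 2 µM procaspase-7 mutant as dispensed / Dosing: single nominal 8.5 µM compound dose, 0.8% DMSO final / Timing: 1 h enzyme–compound preincubation and 2 h substrate reaction, both 25 °C / Detection: p-Nitroaniline absorbance at 405 nm, read at 0 and 120 min / Replication: singlicate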
KLK7 act conf = proKLK7 zymogen activators, confirmation, biochemical, fluorescence intensity, triplicate; shares compounds with KLK7 zymogen act; activation, % at 7 µM; 3,200 compounds, 68% hits; purified proKLK7, EDANS-DABCYL substrate fluorescence; scaled: vehicle 0, mature enzyme 100;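 active = activation, as change over the incubation, above the mean of all tested compounds plus 3 SD, cut at about 13% in these data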
EDANS-DABCYL int = EDANS-DABCYL substrate optical interference, artefact control for kallikrein-7 zymogen activator project, biochemical, fluorescence intensity, high throughput. shares compounds with KLK7 zymogen act. no enzyme, 4 h; solvent 0%, active enzyme control 100%. activation, % at 7 µM. 3,200 compounds, 80% hits. AID 686952, 2013;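 active = activation above the all-compound mean plus 3 SD, ignoring values outside control-based bounds, cut at about 4.8% in these data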;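 note: value is the 4 h activation minus the activation read at time zero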
K7 EDANS ctr = optically interferes with EDANS-DABCYL fluorescence, kallikrein-7 activator counter-screen; shares compounds with KLK7 zymogen act; EDANS-DABCYL peptide fluorescence interference, no enzyme; EC50, µM; 250 compounds, 20% hits;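 active = compounds that raise the fluorescence signal in this interference counterscreen, with EC50 at or below 10 µM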;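 note: intact quenched peptide substrate alone read at 355 nm excitation and 520 nm emission; signal is fluorescence gain from T0 to T4 after four hours at room temperature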
Numbers without * were called inactive; i = inactive; . = no result shown.

SMILES | Neddyl block | KLK7 zymogen act | procasp3 activ | procasp7 counter | KLK7 act conf | EDANS-DABCYL int | others
CC(C)CNc1cccc2c1S(=O)(=O)N(Cc1cccc(F)c1)[C@@H](C)[C@H](c1ccccc1)O2 | . | 0.2 | . | . | . | .
COc1ccc2c(C)c(Cl)c(=O)oc2c1 | . | 6.6 | 0.6 | -8.0 | . | .
COc1ccc(C(=O)COC(=O)C(CCSC)NC(=O)COc2ccccc2)cc1 (stereo not given) | i | 0.2 | 3.9 | 7.5 | . | .
Cc1[nH]c2ccccc2c1CC(=O)Nc1ccc(Nc2cccnc2)c(-c2ccc(C(C)(C)C)cc2)c1 | . | 0.0 | . | . | . | .
CCOC(=O)Nc1ccc2c(COC(=O)c3ccccc3O)cc(=O)oc2c1 | i | 4.5 | 2.2 | -4.7 | . | .
N#Cc1c(-c2cccnc2)cc(-c2ccccc2)nc1N | . | 13.2* | 1.9 | 7.5 | 14.2* | 13.4*
CC1(C(=O)NS(=O)(=O)c2ccccc2)CCN1C(=O)CCc1ccccc1 (stereo not given) | i | -0.6 | . | . | . | .
Cc1cc(C)c(C#N)c(SCC(=O)Nc2ccccc2C)n1 | i | 0.1 | -3.1 | -3.1 | . | .
CCOc1ccc(S(=O)(=O)NCc2ccco2)c2ccccc12 | i | -0.9 | -3.0 | -11.3 | . | .
CCC1=NN2C(=N)/C(=C/c3cc(C)n(Cc4ccccc4)c3C)C(=O)N=C2S1 | i | 1.1 | -40.3 | -22.1 | . | .
COc1ccc(C2Nc3ccccc3C(=O)N2NS(=O)(=O)c2ccccc2)cc1OC (stereo not given) | . | 16.7* | 1.8 | -0.8 | 4.1 | 9.0*
COc1ccccc1Oc1c(C)oc2c(CN3CCN(C)CC3)c(O)ccc2c1=O | . | 76.8* | -1.5 | 3.9 | 69.1* | 76.3*
C[C@@H]1C(c2ccccc2)=NN(c2ccccc2)[C@H]1C(=O)N1CCOC1=O | . | 243.3* | -4.0 | 3.5 | 222.9* | 217.4*
CCN(CC)S(=O)(=O)c1ccc2c(c1)N(CC(=O)Nc1cccnc1Cl)C(=O)CO2 | i | -0.1 | -8.7 | -2.2 | . | .
COc1cccc(OC)c1OCCN1CCN(C(c2ccccc2)c2ccccc2)CC1 | i | 0.3 | -0.4 | 8.2 | . | .
Cc1cc(=O)oc2c(C)c(OC(C)C(=O)NCC3CCC(C(=O)O)CC3)ccc12 (stereo not given) | i | 0.3 | 7.2 | 11.6 | . | .
CCOC(=O)c1sc(N=NC2=C(O)CC(C)(C)CC2=O)c(C(=O)OCC)c1C | i | 0.5 | 6.3 | 10.2 | . | .
CCC(C(=O)OCC(=O)NCc1ccc2c(c1)OCO2)c1ccccc1 (stereo not given) | i | 0.5 | 2.8 | 8.8 | . | .
CN1CCN(c2ccc(Cl)cc2NS(=O)(=O)c2ccccc2Cl)CC1 | i | -0.1 | 3.2 | 5.6 | . | .
CCOC(=O)c1cc(C(=O)OCC)c2ccccn2c1=O | . | 55.4* | -6.9 | -6.7 | 57.2* | 67.6*
CNC(=O)c1cc2c(=O)n3cccc(C)c3nc2n(C(C)C)c1=N | i | 90.6* | -11.3 | -7.9 | 70.7* | 71.1*
COc1cc(C)cc(C(=O)C=Cc2ccccc2)c1O | i | 14.1* | . | . | 9.1 | 10.8*
COc1cccc(-c2cc(=O)c3cc(NC(C)=O)ccc3[nH]2)c1 | . | 25.3* | 0.8 | 6.9 | 32.5* | 32.0*
CCCCN(CC)Cc1c(O)ccc2c3c(c(=O)oc12)CCC3 | . | 62.0* | 6.9 | 10.1 | 68.3* | 72.5*
N#CCCNc1c(Cl)cc(Cl)cc1C(=O)O | i | -0.3 | 6.5 | -0.9 | . | .
SMILES | Neddyl block | KLK7 zymogen act | procasp3 activ | procasp7 counter | KLK7 act conf | EDANS-DABCYL int | others
O=C1C(Cl)=C(NCCCN2CCOCC2)C(=O)N1CCc1ccccc1 | i | 0.8 | -1.9 | -6.2 | . | .
COc1ccc2c(c1)CCCN2C(=O)C1CCCN(S(=O)(=O)c2ccc(Cl)s2)C1 (stereo not given) | . | 0.8 | . | . | . | .
CCOC(=O)C1CCN(S(=O)(=O)c2cccc(-c3cn4cccnc4n3)c2)CC1 | . | 27.2* | -4.8 | -7.2 | 26.1* | -15.5 | K7 EDANS ctr=>69.5
CCOC(=O)N1CC=C2C(C#N)=C(N)C(C#N)(C#N)[C@H](c3ccsc3)[C@H]2C1 | i | 8.0 | -2.9 | -2.7 | . | .
O=c1cc[nH]c2c1ccc1c(=O)cc[nH]c12 | . | -61.1 | 12.3 | -0.1 | . | .
C/C=C/c1ccc(O)c(OC)c1 | i | -0.2 | -5.5 | -7.7 | . | .
COc1ccc(C2Nc3ccccc3C(=O)N2NS(=O)(=O)c2ccc(C)cc2)cc1 (stereo not given) | . | 16.1* | -2.6 | -9.8 | 4.3 | 5.6*
CCOC(=O)CC1C(=O)NCCN1C(=O)c1cc2c(=O)n3cccc(C)c3nc2s1 (stereo not given) | . | 42.9* | 0.4 | 1.7 | 25.1* | 31.8*
CC1(C)Oc2ccc(C(=O)NC3CCCC3)cc2NC1=O | . | -0.7 | . | . | . | .
Cc1cc2oc(=O)c3c(c2cc1OC(=O)c1ccco1)CCCC3 | i | 0.9 | 0.5 | 11.7 | . | .
COc1ccc(OC)c(/C=C/C(=O)OCC(=O)NCc2ccccc2)c1 | . | 14.7* | 8.4 | 2.8 | 3.6 | 8.3*
C=CCOC(=O)C1=C[C@H](C2CCCCC2)[C@@H](CCCO)[C@H](OCC)O1 | i | 0.2 | -0.1 | -3.9 | . | .
COc1ccccc1NC(=O)CSc1nc2c(sc3ccccc32)c(=O)n1CCN(C)C | i | 16.0* | -20.4 | -20.2 | 0.9 | -2.2
O/N=C/c1ccc2cccc(OCc3ccccc3)c2n1 | . | 6.9 | -2.5 | -2.8 | . | .
Cc1ccnc(N=O)c1 | i | 1.9 | -17.9 | -19.5 | . | .
COc1ccc(C2Nc3ccccc3C(=O)N2NS(C)(=O)=O)cc1OC (stereo not given) | . | 58.9* | -5.5 | -5.9 | 21.6* | 12.8* | K7 EDANS ctr=i
Cc1sc2nc(CN3CCOCC3)nc(NS(=O)(=O)c3cc(Cl)ccc3Cl)c2c1C | i | -0.6 | 1.8 | 0.8 | . | .
O=C1c2ccccc2NC(c2cccc(O)c2)N1NS(=O)(=O)c1ccccc1 (stereo not given) | . | 20.3* | -4.4 | -5.0 | 6.8 | 6.5*
COC(=O)c1ccc(Oc2c(C)oc3c(CN4CCN(C)CC4)c(O)ccc3c2=O)cc1 | . | 65.1* | 0.2 | 11.1 | 79.2* | 73.2*
COc1ccccc1NS(=O)(=O)c1cccc(C(=O)N/N=C/c2ccc(NC(C)=O)cc2)c1 | . | 235.1* | -1.6 | -0.7 | -8.2 | -4.0

Assay outcomes (PubChem BioAssay)
